Mac1 fbg inh: inhibitors of CD11b/CD18 adhesion to fibrinogen, primary screen, K562 cells, luminescence; ATPlite luminescence; Mn2+ added to activate the integrin; Integrin beta-2 (Homo sapiens) + Integrin alpha-M (Homo sapiens), P05107+P11215; inhibition, % at 10 µM; 0.54% of 93,000 active;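 active = primary inhibition of 50% or more at 10 µM, then 40% or more on retest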
Target sequence (P05107 whole entry, looked up, other chains not shown): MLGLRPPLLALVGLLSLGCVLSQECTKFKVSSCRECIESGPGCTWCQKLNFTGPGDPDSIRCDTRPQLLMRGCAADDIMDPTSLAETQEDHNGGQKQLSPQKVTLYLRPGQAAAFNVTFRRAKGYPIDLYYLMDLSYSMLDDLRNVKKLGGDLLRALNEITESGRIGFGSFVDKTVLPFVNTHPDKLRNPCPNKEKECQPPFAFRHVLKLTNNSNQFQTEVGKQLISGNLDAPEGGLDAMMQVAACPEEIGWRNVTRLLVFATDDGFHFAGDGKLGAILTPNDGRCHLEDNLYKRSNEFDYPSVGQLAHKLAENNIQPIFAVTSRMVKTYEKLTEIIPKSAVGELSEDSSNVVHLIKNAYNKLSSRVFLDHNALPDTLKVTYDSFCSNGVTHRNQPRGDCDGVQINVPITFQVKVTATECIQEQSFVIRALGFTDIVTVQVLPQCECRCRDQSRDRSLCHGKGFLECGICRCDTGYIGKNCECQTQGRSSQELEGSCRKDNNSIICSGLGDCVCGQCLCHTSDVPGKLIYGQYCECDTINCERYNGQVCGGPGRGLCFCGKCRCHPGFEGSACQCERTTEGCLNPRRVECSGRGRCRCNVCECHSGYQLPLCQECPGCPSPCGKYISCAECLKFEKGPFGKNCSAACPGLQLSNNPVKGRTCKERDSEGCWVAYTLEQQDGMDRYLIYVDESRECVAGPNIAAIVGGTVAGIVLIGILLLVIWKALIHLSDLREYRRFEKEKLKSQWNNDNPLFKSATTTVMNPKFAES
E coli WT exp: growth inhibitors of wild-type E. coli, primary screen, strain BW25113, expanded library, OD600; OD600 absorbance; growth inhibition, % at 100 µM; 0.15% of 98,000 active; AID 710, 2007;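 active = growth inhibition above about 50% at one test dose, limit read from the data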;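 also: growth measured after 20 h incubation at 37 °C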
Phagocyt inh: inhibitors of macrophage phagocytosis, primary screen, imaging, J774A.1 cells, IgG beads | J774A.1 macrophage IgG-bead phagocytosis | inhibition, % at 5 µM | 0.07% of 110,000 active;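 active = inhibition above the mean of the plate negative controls plus 5 SD, cut at about 13% in these data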;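 also: phagocytic index as fraction of beads internalized from green versus red external bead signal; plate controls were DMSO negative control for no effect and cytochalasin-D positive control for full effect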
Mac1 fbg enh: enhancers of CD11b/CD18 adhesion to fibrinogen, primary screen, K562 cells, luminescence; Integrin beta-2 (Homo sapiens) + Integrin alpha-M (Homo sapiens), P05107+P11215; ATPlite luminescence; activation, % at 10 µM; 0.07% of 93,000 active; AID 1499, 2009;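 active = 10 µM primary screen giving 50% or more activity, confirmed by 40% or more on retest at that dose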
Ecoli tolC: growth inhibitors of E. coli tolC mutant, primary screen, strain BW25113 ΔtolC::kan, 384-well; 2.2% of 65,000 active; OD615; growth inhibition, % at 10 µM (by protocol);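 active = growth inhibition at or above a cutoff equal to the mean over every tested compound plus 3 SD, cut at about 60% in these data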;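 also: growth measured after 20 h incubation at 37 °C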
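Assay system: tolC-deleted E. coli BW25113. Medium: kanamycin-containing LB broth (50 µg/mL). Dosing: 10 µM final, single dose. Timing: bacterial growth with compound for 20 h at 37 °C. Detection: A615 absorbance measurement. Read-out basis: growth inhibition in percent.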
An asterisk follows results filed as active; / = not tested or not shown; [ ] = dose if it differs, or a comment. Shown is part of a subset that was picked to be rich in hits.

SMILES	Mac1 fbg inh	E coli WT exp	Phagocyt inh	Mac1 fbg enh	Ecoli tolC
CC(C)COc1ccc(-c2cc(C(=O)NN)[nH]n2)cc1	-2	/	-14	22	/
N=c1n(Cc2ccccc2)c2ccccc2n1CC(O)COc1ccccc1 (centres undefined)	8	23	-1	-2	63*
NS(=O)(=O)c1cccc(NC(=O)CCSc2ccc(Cl)cc2)c1	/	/	-6	/	/
CC1=CC(C)(C)N(S(=O)(=O)c2ccc(C)cc2)c2cc(C)ccc21	79*	-11	4	-5	/
Cc1ccc(-c2nc(-c3ccccc3)no2)c(Cl)c1	104*	-12	0	-10	10
C/C(=N\Nc1nc(-c2cc(C)ccc2C)cs1)c1cc2c(ccc3ccccc32)oc1=O	/	/	-7	/	/
CC(C)N(Cc1nc(-c2ccc(Cl)cc2)no1)C(=O)CCC1CCCC1	41	4	0	9	72*
CN1CCN(NC(=S)NC2CCCCC2)CC1	/	/	-3	/	/
CCc1cccc(CC)c1NC(=O)CSc1nc2ccc(N3C(=O)C4C(C3=O)[C@H]3C=C[C@@H]4C3)cc2s1 (some centres undefined)	14	/	-6	9	/
CC1=C(C(=O)OC(C)(C)C)C(c2cccs2)NC(=O)N1 (centres undefined)	/	/	2	/	/
CS(=O)c1nc(-c2ccc(Br)cc2)cc(-c2ccccc2)c1C#N (centres undefined)	4	-9	-2	-2	95*
CCC1CCCCN1C(=O)c1cc(-c2ccc(Cl)c(Cl)c2)on1 (centres undefined)	/	-9	/	/	100*
O=S(=O)(NC1CCCC1)c1ccc(S(=O)(=O)N(Cc2cccs2)CC2CCCO2)cc1 (centres undefined)	-11	-11	0	4	64*
CC(=O)c1c(C)n([O-])c2cc(C)ccc2[n+]1=O	-7	46	/	-6	91*
O=S(=O)(N1CCCCC1)n1c(Cc2ccccc2)nc2ccccc21	-16	2	0	1	100*
CCOc1ccc(-c2[nH]ncc2Oc2ccccc2OC)c(O)c1	4	6	-1	2	94*
CCOC(=O)Cc1c(C)nc2c(C#N)c[nH]n2c1=O	/	-3	/	/	/
O=C(CC1CCCCC1)c1c(O)c2ccccc2oc1=O	46	3	-1	-4	100*
O=C(CCn1c(=O)oc2ccccc21)N1CCN(C(c2ccccc2)c2ccccc2)CC1	9	-13	-1	-1	64*
CC(C)(C)c1ccc(CS(=O)CC(O)CO)cc1 (centres undefined)	/	/	-4	/	/
Cc1cccc(NC(=S)N(C)C2(c3ccccc3Cl)CCCCC2=O)c1 (centres undefined)	8	-6	33*[artifact]	6	/
Cc1nn(-c2cccc(Cl)c2)c2nc(C(F)(F)F)[nH]c(=O)c12	102*	/	-6	-8	/
COc1ccccc1C(=O)N/N=C/c1cnc2ccccc2n1	/	/	1	/	/
NNc1nc2c(F)cc(F)cc2s1	/	/	-5	/	/
CCSc1nnc(NC(=O)CSc2nccn2-c2cccc(C)c2C)s1	28	4	0	-2	84*
SMILES	Mac1 fbg inh	E coli WT exp	Phagocyt inh	Mac1 fbg enh	Ecoli tolC
CCOc1ccc(-c2n[nH]c(C)c2Oc2ccc(OC)cc2)c(O)c1	13	9	-2	-2	95*
Cc1ccc(S(=O)(=O)Nc2cccc3ncccc23)s1	4	-5	1	6	100*
c1ccc(Cn2nnc3c(N4CCN(Cc5ccc6c(c5)OCO6)CC4)ncnc32)cc1	14	-24	-1	2	61*
CCOc1ccc(-c2[nH]ncc2Oc2ccccc2OCC)c(O)c1	2	22	-1	-2	95*
CCn1cc(Br)c(C(=O)Nc2ccc(OC)cc2)n1	-7	16	0	-3	5
COc1cccc(CNC(=O)c2cc3oc4ccccc4c3n2C)c1OC	-21	-6	0	0	-2
CN(c1ccc(O)cc1)c1nc(-c2ccccc2)cs1	/	/	0	/	98*
O=C(CSc1nnc(-c2ccncc2)n1-c1ccc(F)cc1)NNC(=O)c1cccc(O)c1	8	/	-10	2	/
COc1ccccc1C(=O)Nc1nnc(-c2ccc(F)cc2)o1	3	7	0	5	4
Brc1cccc(-c2n[nH]c(-c3ccccc3)n2)c1	11	-6	-2	0	97*
Cc1ccc2c(c1)c1c3n2CCN(C(=O)C2CC2)C3CCC1 (centres undefined)	5	5	/	3	40
COC(=O)CSc1nnnn1-c1cccc2ccccc12	-40	6	-1	5	2
Cc1nn(-c2cc(C(F)(F)F)ccc2Cl)c2nc(C(F)(F)F)[nH]c(=O)c12	/	/	-11	/	/
COc1cc(CN(C)CC(=O)c2[nH]c(C)c(C(C)=O)c2C)ccc1OC(F)F	74*	0	/	-7	12
Brc1cccc(C2CC(c3ccccc3)n3nnnc3N2)c1 (centres undefined)	-29	14	-2	-2	63*
COc1ccccc1OCC(=O)N(Cc1nc(-c2ccc(Cl)cc2)no1)C(C)C	5	-15	0	7	10
CC(O)c1c(OCc2ccccc2)ncnc1OCc1ccccc1 (centres undefined)	30	5	5	3	66*
O=C(CCn1c(=O)oc2ccccc21)N1CCN(c2ccccc2F)CC1	/	4	/	/	-8
COc1ccc(Cl)cc1NC(=S)NCCSc1ccc(C)cc1	100	/	-6	-12	/
CC1(C)CC(=O)C=C(NCCN2CCN(C(=O)Nc3ccc(Cl)cc3)CC2)C1	-2	3	-1	0	-2
O=C(Nc1cccc(Cl)c1)Nc1nnc(CC2=CCCCC2)s1	/	/	-3	/	/
CN1CCN(c2nc(-c3cccnc3)nc3ccccc23)CC1	10	11	0	2	0
O=C(Nc1ccc(N2CCN(C(=O)c3ccco3)CC2)c(Cl)c1)c1c(F)c(F)c(F)c(F)c1F	24	-15	0	0	77*
COc1cc(OC)nc(-n2ncc(Br)c(Br)c2=O)n1	/	/	0	/	/
O=C(Nc1nnc(-c2ccccc2Cl)o1)c1cccnc1	-44	7	-1	-4	70*
CC(C)(C)c1ccc(CSc2nnc(-c3ccccn3)n2Cc2ccco2)cc1	68	-23	2	-4	/
CN1CCN(c2c(F)cc3c(=O)c(C(=O)O)cn4c3c2SCC4)CC1	/	100*	/	/	100*
CCOC(=O)N1CCN(c2nc(-c3ccc(F)cc3)cs2)CC1	-22	-5	0	7	92*

Source: PubChem BioAssay
